ChEMBL document CHEMBL1138290 (J Med Chem, 2007)

Assays:
[1] = Cell cycle arrest in KB/HeLa cells assessed as accumulation at S phase at 0.1 nM after 24 hrs by flow cytometric analysis; assay type: functional, cell-based; conditions: Homo sapiens
Method in brief: (§1)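 Subconfluent KB/HeLa cells exposed to a range of compound concentrations for 24 h. Cell cycle phase distribution determined by flow cytometry. Experiments run at least in duplicate (n = 2).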

[2] = Cell cycle arrest in KB/HeLa cells assessed as accumulation at S phase at 100 nM after 24 hrs by flow cytometric analysis; assay type: functional, cell-based; conditions: Homo sapiens; method in brief: as §1
[3] = Cell cycle arrest in KB/HeLa cells assessed as accumulation at G2M phase at 3.16 nM after 24 hrs by flow cytometric analysis; assay type: functional, cell-based; conditions: Homo sapiens
[4] = Cell cycle arrest in KB/HeLa cells assessed as accumulation at S phase at 31.6 nM after 24 hrs by flow cytometric analysis; assay type: functional, cell-based; conditions: Homo sapiens; method in brief: as §1
[5] = Cell cycle arrest in KB/HeLa cells assessed as accumulation at G2M phase at 0.3 nM after 24 hrs by flow cytometric analysis; assay type: functional, cell-based; conditions: Homo sapiens; method in brief: as §1
[6] = Cell cycle arrest in KB/HeLa cells assessed as accumulation at G2M phase at 31.6 nM after 24 hrs by flow cytometric analysis; assay type: functional, cell-based; conditions: Homo sapiens; method in brief: as §1
[7] = Cell cycle arrest in KB/HeLa cells assessed as accumulation at G1 phase at 100 nM after 24 hrs by flow cytometric analysis; assay type: functional, cell-based; conditions: Homo sapiens; method in brief: as §1
[8] = Cell cycle arrest in KB/HeLa cells assessed as accumulation at G1 phase at 0.3 nM after 24 hrs by flow cytometric analysis; assay type: functional, cell-based; conditions: Homo sapiens; method in brief: as §1
[9] = Cell cycle arrest in KB/HeLa cells assessed as accumulation at G1 phase at 316 nM after 24 hrs by flow cytometric analysis; assay type: functional, cell-based; conditions: Homo sapiens; method in brief: as §1
[10] = Cell cycle arrest in KB/HeLa cells assessed as accumulation at G1 phase at 31.6 nM after 24 hrs by flow cytometric analysis; assay type: functional, cell-based; conditions: Homo sapiens; method in brief: as §1
[11] = Cell cycle arrest in KB/HeLa cells assessed as accumulation at S phase at 316 nM after 24 hrs by flow cytometric analysis; assay type: functional, cell-based; conditions: Homo sapiens; method in brief: as §1
[12] = Cell cycle arrest in KB/HeLa cells assessed as accumulation at G2M phase at 1 nM after 24 hrs by flow cytometric analysis; assay type: functional, cell-based; conditions: Homo sapiens; method in brief: as §1
[13] = Cell cycle arrest in KB/HeLa cells assessed as accumulation at G1 phase at 10 nM after 24 hrs by flow cytometric analysis; assay type: functional, cell-based; conditions: Homo sapiens; method in brief: as §1
[14] = Cell cycle arrest in KB/HeLa cells assessed as accumulation at G2M phase at 10 nM after 24 hrs by flow cytometric analysis; assay type: functional, cell-based; conditions: Homo sapiens; method in brief: as §1
[15] = Cell cycle arrest in KB/HeLa cells assessed as accumulation at G1 phase at 1 nM after 24 hrs by flow cytometric analysis; assay type: functional, cell-based; conditions: Homo sapiens; method in brief: as §1
[16] = Cell cycle arrest in KB/HeLa cells assessed as accumulation at G2M phase at 316 nM after 24 hrs by flow cytometric analysis; assay type: functional, cell-based; conditions: Homo sapiens; method in brief: as §1
[17] = Cell cycle arrest in KB/HeLa cells assessed as accumulation at G2M phase at 0.1 nM after 24 hrs by flow cytometric analysis; assay type: functional, cell-based; conditions: Homo sapiens; method in brief: as §1
[18] = Cell cycle arrest in KB/HeLa cells assessed as accumulation at S phase at 3.16 nM after 24 hrs by flow cytometric analysis; assay type: functional, cell-based; conditions: Homo sapiens; method in brief: as §1
[19] = Cell cycle arrest in KB/HeLa cells assessed as accumulation at S phase at 0.3 nM after 24 hrs by flow cytometric analysis; assay type: functional, cell-based; conditions: Homo sapiens; method in brief: as §1
[20] = Cell cycle arrest in KB/HeLa cells assessed as accumulation at G1 phase at 3.16 nM after 24 hrs by flow cytometric analysis; assay type: functional, cell-based; conditions: Homo sapiens; method in brief: as §1
[21] = Cell cycle arrest in KB/HeLa cells assessed as accumulation at G2M phase at 100 nM after 24 hrs by flow cytometric analysis; assay type: functional, cell-based; conditions: Homo sapiens; method in brief: as §1
[22] = Cell cycle arrest in KB/HeLa cells assessed as accumulation at S phase at 1 nM after 24 hrs by flow cytometric analysis; assay type: functional, cell-based; conditions: Homo sapiens; method in brief: as §1
[23] = Cell cycle arrest in KB/HeLa cells assessed as accumulation at G1 phase at 0.1 nM after 24 hrs by flow cytometric analysis; assay type: functional, cell-based; conditions: Homo sapiens; method in brief: as §1
[24] = Cell cycle arrest in KB/HeLa cells assessed as accumulation at G2/M phase after 24 hrs by flow cytometric analysis; assay type: functional, cell-based; conditions: Homo sapiens; method in brief: as §1
[25] = Cell cycle arrest in KB/HeLa cells assessed as accumulation at S phase at 10 nM after 24 hrs by flow cytometric analysis; assay type: functional, cell-based; conditions: Homo sapiens; method in brief: as §1
P388 [26] = test: Antiproliferative activity against mouse P388 cells after 48 hrs by XTT assay; assay type: functional, cell-based; conditions: P388, 48 h
Method in brief: (§2)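 XTT proliferation assay with 48 h incubation with test compound. Each experiment run at least in duplicate (n = 2). IC50 calculated by nonlinear regression of dose-response curves.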

P388 [27] = test: Antiproliferative activity against mouse adriamycin-resistant P388 cells after 48 hrs by XTT assay; assay type: functional, cell-based; conditions: P388, 48 h; method in brief: as §2
[28] = Antiproliferative activity against rat multidrug-resistant L12 cells after 48 hrs by XTT assay; assay type: functional, cell-based; conditions: L1.2, 48 h; method in brief: as §2
[29] = Antiproliferative activity against rat L12 cells after 48 hrs by XTT assay; assay type: functional, cell-based
RKO [30] = test: Cytotoxicity against human RKO cells with ectopic-inducible expression of p27kip1 after 48 hrs by XTT assay; assay type: functional, cell-based; method in brief: as §2
[31] = Cytotoxicity against human KB/HeLa cells after 48 hrs by XTT assay; assay type: functional, cell-based; method in brief: as §2
SF-268 = test: Cytotoxicity against human SF268 cells after 48 hrs by XTT assay; assay type: functional, cell-based; conditions: SF-268, 48 h; method in brief: as §2
L1210 [32] = test: Antiproliferative activity against mouse vincristine-resistant L1210 cells after 48 hrs by XTT assay; assay type: functional, cell-based; conditions: L1210, 48 h; method in brief: as §2
L1210 [33] = test: Antiproliferative activity against mouse L1210 cells after 48 hrs by XTT assay; assay type: functional, cell-based; conditions: L1210, 48 h; method in brief: as §2
Tubulin [34] = target: Tubulin (Sus scrofa, UniProt P02554+P02550); test: Inhibition of porcine brain tubulin polymerization
RKO [35] = test: Cytotoxicity against human RKO cells after 48 hrs by XTT assay; assay type: functional, cell-based; method in brief: as §2
[36] = Cell cycle arrest in KB/HeLa cells assessed as accumulation at S phase at 1000 nM after 24 hrs by flow cytometric analysis; assay type: functional, cell-based; conditions: Homo sapiens; method in brief: as §1
[37] = Cell cycle arrest in KB/HeLa cells assessed as accumulation at G2M phase at 1000 nM after 24 hrs by flow cytometric analysis; assay type: functional, cell-based; conditions: Homo sapiens; method in brief: as §1
NCI-H460 = test: Cytotoxicity against human NCI-H460 cells after 48 hrs by XTT assay; assay type: functional, cell-based; conditions: NCI-H460, 48 h; method in brief: as §2
Tubulin [38] = test: Displacement of [3H]colchicine from biotinylated tubulin by scintillation proximity assay; assay type: protein-complex assay, Homo sapiens
[39] = Cell cycle arrest in KB/HeLa cells assessed as accumulation at G1 phase at 1000 nM after 24 hrs by flow cytometric analysis; assay type: functional, cell-based; conditions: Homo sapiens; method in brief: as §1
SK-OV-3 = test: Cytotoxicity against human SKOV3 cells after 48 hrs by XTT assay; assay type: functional, cell-based; conditions: SK-OV-3, 48 h; method in brief: as §2
K562 = test: Antiproliferative activity against human K562 cells after 48 hrs; assay type: functional, cell-based; conditions: K562, 48 h
Method in brief: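 Growth of K562 cells measured by counting cells with a hemocytometer after 48 h (2 days) of drug treatment. IC50 is the mean of at least three independent determinations.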

CC[C@]1(O)C[C@H]2CN(CCc3c([nH]c4ccccc34)[C@@](C(=O)OC)(c3cc4c(cc3OC)N(C=O)[C@H]3[C@@](O)(C(=O)OC)[C@H](OC(C)=O)[C@]5(CC)C=CCN6CC[C@]43[C@@H]65)C2)C1 [VINCRISTINE]
Activity [1]: 27.7% | Activity [2]: 4.8% | Activity [3]: 65.8% | Activity [4]: 7.2% | Activity [5]: 11.7% | Activity [6]: 92.6% | Activity [7]: 0.2% | Activity [8]: 64.5% | Activity [9]: 0.2% | Activity [10]: 1% | Activity [11]: 5.9% | Activity [12]: 17.2% | Activity [13]: 0.5% | Activity [14]: 86.7% | Activity [15]: 53.7% | Activity [16]: 93.8% | Activity [17]: 11.1% | Activity [18]: 26% | Activity [19]: 24% | Activity [20]: 6.5% | Activity [21]: 95.1% | Activity [22]: 28.3% | Activity [23]: 61.2% | EC50 [24]: 2.4 nM | Activity [25]: 13.1%

COC(=O)Nc1nc2cc(C(=O)c3cccs3)ccc2[nH]1 [NOCODAZOLE]
IC50 (P388 [26]): 70 nM | Activity [2]: 26.1% | Activity [3]: 10.6% | Activity [4]: 25.7% | Activity [6]: 9.9% | IC50 (P388 [27]): 50 nM | Activity [7]: 22.3% | IC50 [28]: 50 nM | Activity [9]: 0.9% | Activity [10]: 64.4% | Activity [11]: 6% | Activity [12]: 11.1% | IC50 [29]: 300 nM | Activity [13]: 64.2% | IC50 (RKO [30]): > 14000 nM | Activity [14]: 10% | Activity [15]: 65.2% | Activity [16]: 93.2% | IC50 [31]: 140 nM | Activity [18]: 24.8% | Activity [20]: 64.6% | Activity [21]: 51.4% | Activity [22]: 23.6% | EC50 [24]: 91 nM | Activity [25]: 25.7%

COc1ccc(S(=O)(=O)Oc2c3ccccc3cc3ccccc23)cc1
IC50 (SF-268): 340 nM | Activity [1]: 26.7% | IC50 (P388 [26]): 380 nM | IC50 (L1210 [32]): 460 nM | Activity [2]: 31% | Activity [3]: 11.4% | Activity [4]: 26.8% | Activity [5]: 12.4% | Activity [6]: 11.4% | IC50 (P388 [27]): 270 nM | IC50 (L1210 [33]): 540 nM | Activity [7]: 56.4% | Activity [8]: 61.6% | IC50 (Tubulin [34]): 1200 nM | IC50 (RKO [35]): 280 nM | Activity [36]: 8.4% | IC50 [28]: 360 nM | Activity [9]: 0.8% | Activity [10]: 61.8% | Activity [37]: 90.5% | Activity [11]: 4.8% | Activity [12]: 11.7% | IC50 [29]: 440 nM | Activity [13]: 61.8% | IC50 (RKO [30]): > 9000 nM | IC50 (NCI-H460): 640 nM | Activity [14]: 12.6% | IC50 (Tubulin [38]): 560 nM | Activity [15]: 62.1% | Activity [39]: 1.1% | Activity [16]: 94.4% | IC50 [31]: 370 nM | Activity [17]: 11.9% | IC50 (SK-OV-3): 250 nM | Activity [18]: 26% | Activity [19]: 26% | Activity [20]: 62.7% | IC50 (K562): 90 nM | Activity [21]: 12.6% | Activity [22]: 26.2% | Activity [23]: 61.4% | EC50 [24]: 135 nM | Activity [25]: 25.5%
